ChEMBL document CHEMBL5376019, “Design, synthesis and evaluation of 2-phenylpyrimidine derivatives as novel antifungal agents targeting CYP51” (RSC Med Chem, 2024)
In brackets after ≈: the same amount, converted by molar mass.

Assays:
[1] = test system: Candida albicans; assay: Antifungal activity against Candida albicans ATCC SC5314 assessed as fungal growth inhibition; format: functional
Procedure, shortened: (§1)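 Broth microdilution per NCCLS M27-A3, with fluconazole as positive control. Assay medium was RPMI 1640 buffered with MOPS. Inocula were diluted to 1–5 × 10^3 CFU mL−1 and seeded in 96-well plates. Compounds were dissolved in DMSO and serially diluted in the growth medium. MIC was the read-out.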

[2] = test system: Candida albicans; assay: Antifungal activity against Candida albicans CPCC400616 assessed as fungal growth inhibition; format: functional; procedure, shortened: as §1
[3] = test system: Candida tropicalis; assay: Antifungal activity against Candida tropicalis CGMCC 2.3739 assessed as fungal growth inhibition; format: functional; procedure, shortened: as §1
[4] = test system: Cryptococcus neoformans; assay: Antifungal activity against Cryptococcus neoformans CGMCC 2.3161 assessed as fungal growth inhibition; format: functional; procedure, shortened: as §1
[5] = test system: Candida parapsilosis; assay: Antifungal activity against Candida parapsilosis GIM 2.190 assessed as fungal growth inhibition; format: functional; conditions: Lodderomyces parapsilosis; procedure, shortened: as §1
[6] = test system: Nakaseomyces glabratus; assay: Antifungal activity against clinical isolate Candida glabrata assessed as fungal growth inhibition; format: functional; procedure, shortened: as §1
[7] = test system: Pichia kudriavzevii; assay: Antifungal activity against Pichia kudriavzevii GIM 2.1 assessed as fungal growth inhibition; format: functional; procedure, shortened: as §1
[8] = test system: MDA-MB-231; assay: Cytotoxicity against human MDA-MB-231 cells assessed as reduction in cell viability at 32 uM incubated for 24 hrs by CCK-8 assay; format: toxicity, cell-based; conditions: mda-mb-231, 24 h
Procedure, shortened: (§2)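 Cells from ATCC were grown in RPMI-1640 or DMEM with 10% FBS and 1% penicillin/streptomycin. They were seeded at 5 × 10^4 cells/well and allowed to adhere overnight at 37 °C, 5% CO2, with at least 6 replicates per group. Compounds were applied at 2–64 μM for 24 h; medium-only wells served as control. Viability was measured by CCK-8 absorbance at 450 nm.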

[9] = test system: DU-145; assay: Cytotoxicity against human DU-145 cells assessed as reduction in cell viability at 32 uM incubated for 24 hrs by CCK-8 assay; format: toxicity, cell-based; conditions: du-145, 24 h; procedure, shortened: as §2
[10] = test system: L929; assay: Cytotoxicity against mouse L929 cells assessed as reduction in cell viability at 32 uM incubated for 24 hrs by CCK-8 assay; format: toxicity, cell-based; conditions: l929, 24 h; procedure, shortened: as §2
[11] = Metabolic stability in human liver microsomes assessed as half life measured upto 60 min by LC-MS/MS analysis; format: ADME, Microsome
Procedure, shortened: (§3)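 Human liver microsomes were diluted to 0.59 mg mL−1 in 100 mM potassium phosphate buffer and prewarmed 10 min at 37 °C. Compound was added from a 100 μM working solution. Incubation was 60 min at 37 °C with NADPH, alongside a no-cofactor control. Samples taken at 5, 15, 30, 45 and 60 min were quenched in acetonitrile containing tolbutamide and labetalol, centrifuged, and analysed by LC-MS/MS.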

[12] = Metabolic stability in human liver microsomes assessed as intrinsic clearance measured upto 60 min by LC-MS/MS analysis; format: ADME, Microsome; conditions: 1 h; procedure, shortened: as §3
[13] = Metabolic stability in human liver microsomes assessed as remaining measured upto 60 min by LC-MS/MS analysis; format: ADME, Microsome; conditions: read-out: Stability; procedure, shortened: as §3
[14] = biological target: T1, CYP1A2 (Homo sapiens, UniProt P05177); assay: Inhibition of CYP1A2 in human liver microsomes using phenacetin as substrate at 10 uM incubated for 10 min by LC-MS/MS analysis relative to control; format: ADME, Microsome; conditions: probe phenacetin
T1 sequence (P05177 whole entry): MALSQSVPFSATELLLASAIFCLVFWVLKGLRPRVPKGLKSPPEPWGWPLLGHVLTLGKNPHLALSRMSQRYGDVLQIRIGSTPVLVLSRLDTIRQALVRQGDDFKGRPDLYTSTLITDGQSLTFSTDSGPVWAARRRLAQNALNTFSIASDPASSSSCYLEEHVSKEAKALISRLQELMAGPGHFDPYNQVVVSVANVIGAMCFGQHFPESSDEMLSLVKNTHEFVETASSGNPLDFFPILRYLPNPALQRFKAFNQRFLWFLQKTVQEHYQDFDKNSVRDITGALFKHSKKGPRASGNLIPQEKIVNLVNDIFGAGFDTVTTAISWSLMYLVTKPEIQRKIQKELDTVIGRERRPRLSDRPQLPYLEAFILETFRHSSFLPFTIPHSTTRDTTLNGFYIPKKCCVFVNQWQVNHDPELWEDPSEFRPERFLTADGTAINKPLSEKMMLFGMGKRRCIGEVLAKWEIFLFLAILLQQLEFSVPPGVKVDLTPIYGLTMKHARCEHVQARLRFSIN
Procedure, shortened: (§4)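 Human liver microsomes (0.253 mg mL−1) were used with probe substrates: phenacetin 90 μM (1A2), diclofenac 8 μM (2C9), S-mephenytoin 20 μM (2C19), dextromethorphan 4 μM (2D6), and midazolam 2 μM plus testosterone 50 μM (3A4). Test compound was at 10 μM. Mixtures were preincubated 5 min at 37 °C, then started with an NADPH regenerating system and run 10 min at 37 °C. Reactions were stopped with internal standard and supernatant analysed by LC-MS/MS. Isoform-selective inhibitors at 10 μM served as positive controls.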

[15] = biological target: CYP2C9 (Homo sapiens, UniProt P11712); assay: Inhibition of CYP2C9 in human liver microsomes using diclofenac as substrate at 10 uM incubated for 10 min by LC-MS/MS analysis relative to control; format: ADME, Microsome; conditions: probe diclofenac; procedure, shortened: as §4
[16] = biological target: CYP2C19 (Homo sapiens, UniProt P33261); assay: Inhibition of CYP2C19 in human liver microsomes using S-mephenytoin as substrate at 10 uM incubated for 10 min by LC-MS/MS analysis relative to control; format: ADME, Microsome; conditions: probe S-mephenytoin; procedure, shortened: as §4
[17] = biological target: CYP2D6 (Homo sapiens, UniProt P10635); assay: Inhibition of CYP2D6 in human liver microsomes using dextromethorphan as substrate at 10 uM incubated for 10 min by LC-MS/MS analysis relative to control; format: ADME, Microsome; conditions: probe dextromethorphan; procedure, shortened: as §4
[18] = biological target: CYP3A4 (Homo sapiens, UniProt P08684); assay: Inhibition of CYP3A4 in human liver microsomes using midazolam and testosterone as substrates at 10 uM incubated for 10 min by LC-MS/MS analysis relative to control; format: ADME, Microsome; conditions: probe midazolam and testosterone; procedure, shortened: as §4
CYP3A4, sequence (P08684 whole entry): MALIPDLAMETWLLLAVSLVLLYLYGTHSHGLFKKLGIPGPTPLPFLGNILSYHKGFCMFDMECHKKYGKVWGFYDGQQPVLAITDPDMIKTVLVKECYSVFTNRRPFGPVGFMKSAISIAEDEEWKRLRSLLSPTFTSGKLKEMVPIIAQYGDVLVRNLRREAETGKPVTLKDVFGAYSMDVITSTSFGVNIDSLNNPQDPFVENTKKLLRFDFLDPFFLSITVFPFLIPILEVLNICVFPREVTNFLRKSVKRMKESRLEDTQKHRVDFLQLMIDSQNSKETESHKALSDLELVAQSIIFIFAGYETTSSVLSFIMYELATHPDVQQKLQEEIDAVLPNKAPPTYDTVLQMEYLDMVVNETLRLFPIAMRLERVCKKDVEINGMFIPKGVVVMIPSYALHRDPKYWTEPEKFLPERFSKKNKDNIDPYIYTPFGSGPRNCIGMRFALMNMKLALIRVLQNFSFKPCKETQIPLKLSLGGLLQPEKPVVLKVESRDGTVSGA

CYP2D6, sequence (P10635 whole entry): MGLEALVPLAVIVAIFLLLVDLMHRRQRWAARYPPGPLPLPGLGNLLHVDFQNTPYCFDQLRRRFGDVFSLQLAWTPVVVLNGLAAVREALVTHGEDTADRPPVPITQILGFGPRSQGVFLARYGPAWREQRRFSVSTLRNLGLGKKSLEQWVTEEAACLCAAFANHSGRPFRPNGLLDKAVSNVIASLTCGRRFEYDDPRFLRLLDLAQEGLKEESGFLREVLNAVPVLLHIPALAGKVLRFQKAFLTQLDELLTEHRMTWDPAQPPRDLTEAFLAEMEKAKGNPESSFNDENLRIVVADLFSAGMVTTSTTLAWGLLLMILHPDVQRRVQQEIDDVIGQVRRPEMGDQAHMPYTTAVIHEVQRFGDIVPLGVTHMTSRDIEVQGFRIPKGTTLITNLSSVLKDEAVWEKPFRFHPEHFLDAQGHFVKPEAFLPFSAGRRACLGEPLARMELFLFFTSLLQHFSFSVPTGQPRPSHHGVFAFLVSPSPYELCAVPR
CYP2C9, sequence (P11712 whole entry): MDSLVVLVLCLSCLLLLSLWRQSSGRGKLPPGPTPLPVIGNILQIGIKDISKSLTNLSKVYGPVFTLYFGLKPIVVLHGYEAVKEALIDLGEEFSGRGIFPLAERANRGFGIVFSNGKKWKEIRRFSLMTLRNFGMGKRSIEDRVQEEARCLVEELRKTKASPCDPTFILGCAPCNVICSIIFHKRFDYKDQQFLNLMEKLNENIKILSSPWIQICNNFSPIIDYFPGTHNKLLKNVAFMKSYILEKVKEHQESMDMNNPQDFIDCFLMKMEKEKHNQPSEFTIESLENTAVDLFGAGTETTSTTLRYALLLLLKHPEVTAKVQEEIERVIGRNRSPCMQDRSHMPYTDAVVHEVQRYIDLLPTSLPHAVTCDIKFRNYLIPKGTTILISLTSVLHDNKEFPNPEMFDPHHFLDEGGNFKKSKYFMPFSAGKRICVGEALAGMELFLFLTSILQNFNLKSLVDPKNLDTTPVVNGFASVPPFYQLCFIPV
CYP2C19, sequence (P33261 whole entry): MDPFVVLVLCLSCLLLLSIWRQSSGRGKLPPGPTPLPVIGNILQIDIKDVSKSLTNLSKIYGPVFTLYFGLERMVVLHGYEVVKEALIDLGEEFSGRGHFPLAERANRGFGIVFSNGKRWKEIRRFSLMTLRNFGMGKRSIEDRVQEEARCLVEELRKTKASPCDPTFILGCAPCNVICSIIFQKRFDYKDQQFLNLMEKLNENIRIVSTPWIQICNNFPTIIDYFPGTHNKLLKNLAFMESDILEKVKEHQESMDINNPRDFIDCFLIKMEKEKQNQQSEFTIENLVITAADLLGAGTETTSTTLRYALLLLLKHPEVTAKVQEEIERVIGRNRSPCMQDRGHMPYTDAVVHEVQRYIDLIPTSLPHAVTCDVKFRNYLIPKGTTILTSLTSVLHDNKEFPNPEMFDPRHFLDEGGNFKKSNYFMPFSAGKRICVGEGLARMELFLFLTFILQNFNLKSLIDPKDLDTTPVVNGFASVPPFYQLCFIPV

| SMILES | MIC [1] | MIC [2] | MIC [3] | MIC [4] | MIC [5] | MIC [6] | MIC [7] | Activity [8] | Activity [9] | Activity [10] | half-life [11] | CLH [12] | remaining at 1 h [13] | inhibition at 10 min, 10 µM [14] | inhibition at 10 min, 10 µM [15] | inhibition at 10 min, 10 µM [16] | inhibition at 10 min, 10 µM [17] | inhibition at 10 min, 10 µM [18] |
| --- | --- | --- | --- | --- | --- | --- | --- | --- | --- | --- | --- | --- | --- | --- | --- | --- | --- | --- |
| O=C(NC(Cn1ccnc1)C(=O)c1ccc(Cl)cc1)c1cnc(-c2cccc(F)c2)nc1 (racemic) | 1 µg/mL (≈ 2.22 µM) | 32 µg/mL (≈ 71.1 µM) | > 64 µg/mL | > 64 µg/mL | > 64 µg/mL | > 64 µg/mL | > 64 µg/mL |  |  |  |  |  |  |  |  |  |  |  |
| Cc1ccc(C(=O)C(Cn2ccnc2)NC(=O)c2cnc(-c3cccc(F)c3)nc2)cc1 (racemic) | 1 µg/mL (≈ 2.33 µM) | 4 µg/mL (≈ 9.31 µM) | 1 µg/mL (≈ 2.33 µM) | 64 µg/mL (≈ 149 µM) | 4 µg/mL (≈ 9.31 µM) | 8 µg/mL (≈ 18.6 µM) | 4 µg/mL (≈ 9.31 µM) | Non-Toxic | Non-Toxic | Non-Toxic |  |  |  |  |  |  |  |  |
| O=C(NC(Cn1ccnc1)C(=O)c1ccc(Br)cc1)c1cnc(-c2cccc(F)c2)nc1 (racemic) | 0.5 µg/mL (≈ 1.01 µM) | 8 µg/mL (≈ 16.2 µM) | 16 µg/mL (≈ 32.4 µM) | > 64 µg/mL | > 64 µg/mL | > 64 µg/mL | > 64 µg/mL |  |  |  |  |  |  |  |  |  |  |  |
| COc1ccc(C(=O)C(Cn2ccnc2)NC(=O)c2cnc(-c3cccc(F)c3)nc2)cc1 (racemic) | 0.25 µg/mL (≈ 0.561 µM) | 1 µg/mL (≈ 2.24 µM) | 0.25 µg/mL (≈ 0.561 µM) | 32 µg/mL (≈ 71.8 µM) | 1 µg/mL (≈ 2.24 µM) | 1 µg/mL (≈ 2.24 µM) | 1 µg/mL (≈ 2.24 µM) | Non-Toxic | Non-Toxic | Non-Toxic | 14.8 min | 94 µL/min/mg | 6.33% | 38.4% | 89.8% | 89.4% | 72.3% | 92.3% |
| O=C(NC(Cn1ccnc1)C(=O)c1ccc(I)cc1)c1cnc(-c2cccc(F)c2)nc1 (racemic) | 1 µg/mL (≈ 1.85 µM) | 32 µg/mL (≈ 59.1 µM) | > 64 µg/mL | > 64 µg/mL | > 64 µg/mL | > 64 µg/mL | > 64 µg/mL |  |  |  |  |  |  |  |  |  |  |  |
| O=C(NC(Cn1ccnc1)C(=O)c1ccc(F)cc1)c1cnc(-c2cccc(F)c2)nc1 (racemic) | 16 µg/mL (≈ 36.9 µM) | > 64 µg/mL | > 64 µg/mL | > 64 µg/mL | > 64 µg/mL | > 64 µg/mL | > 64 µg/mL |  |  |  |  |  |  |  |  |  |  |  |
| OC(Cn1cncn1)(Cn1cncn1)c1ccc(F)cc1F [FLUCONAZOLE] | 0.5 µg/mL (≈ 1.63 µM) | 1 µg/mL (≈ 3.27 µM) | 0.5 µg/mL (≈ 1.63 µM) | 4 µg/mL (≈ 13.1 µM) | 2 µg/mL (≈ 6.53 µM) | 4 µg/mL (≈ 13.1 µM) | 8 µg/mL (≈ 26.1 µM) |  |  |  |  |  |  |  |  |  |  |  |
